ChEMBL document CHEMBL3526002, “Tissue distribution and identification of radioactivity components at elimination phase after oral administration of [¹⁴C]CS-1036, an α-amylase inhibitor, to rats” (Drug Metab Dispos, 2013)

How the values were obtained:
Parameters in all cases: dose 5 mg/kg, dosed compound name [14C]CS-1036, route oral
Details in all cases: in vivo
Blood [1] = assay: Drug uptake in albino F344/DuCrlCrlj rat blood at 5 mg/kg, po after 4 hrs by liquid scintillation counting; type: ADME, organism-based
Summary of the method: (§1)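 Male F344/DuCrlCrlj rats (159–167 g; n = 3 per time point) received a single oral dose of [14C]CS-1036 at 5 mg/kg. Blood was taken from the abdominal aorta at 1, 4, 8, 24, 72, 168 and 336 h. Radioactivity was counted by LSC with external-standard efficiency correction. Results were converted to ng equivalent of CS-1036/ml using specific activity and sample volume, and reported as mean + S.D.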

Lung [2] = assay: Drug uptake in albino F344/DuCrlCrlj rat lung at 5 mg/kg, po after 336 hrs by liquid scintillation counting; type: ADME, organism-based
Zone of skin [3] = assay: Drug uptake in albino F344/DuCrlCrlj rat skin at 5 mg/kg, po after 4 hrs by liquid scintillation counting; type: ADME, organism-based
Stomach = assay: Drug uptake in albino F344/DuCrlCrlj rat stomach assessed as ng equivalent of CS-1036 at 5 mg/kg, po after 24 hrs by liquid scintillation counting; type: ADME, organism-based
Aorta [4] = assay: Drug uptake in albino F344/DuCrlCrlj rat aorta at 5 mg/kg, po after 72 hrs by liquid scintillation counting; type: ADME, organism-based
Adrenal gland [5] = assay: Drug uptake in albino F344/DuCrlCrlj rat adrenal gland assessed as ng equivalent of CS-1036 at 5 mg/kg, po after 168 hrs by liquid scintillation counting; type: ADME, organism-based
[6] = Drug uptake in albino F344/DuCrlCrlj rat mandibular gland at 5 mg/kg, po after 336 hrs by liquid scintillation counting; type: ADME, organism-based
Spleen [7] = assay: Drug uptake in albino F344/DuCrlCrlj rat spleen assessed as ng equivalent of CS-1036 at 5 mg/kg, po after 4 hrs by liquid scintillation counting; type: ADME, organism-based
Kidney [8] = assay: Drug uptake in albino F344/DuCrlCrlj rat kidney at 5 mg/kg, po after 168 hrs by liquid scintillation counting; type: ADME, organism-based
Lung [9] = assay: Drug uptake in albino F344/DuCrlCrlj rat lung at 5 mg/kg, po after 1 hr by liquid scintillation counting; type: ADME, organism-based
Small intestine = assay: Drug uptake in albino F344/DuCrlCrlj rat small intestine at 5 mg/kg, po after 1 hr by liquid scintillation counting; type: ADME, organism-based
Blood [10] = assay: Drug uptake in albino F344/DuCrlCrlj rat blood assessed as ng equivalent of CS-1036 at 5 mg/kg, po after 24 hrs by liquid scintillation counting; type: ADME, organism-based; summary of the method: as §1
Adrenal gland [11] = assay: Drug uptake in albino F344/DuCrlCrlj rat adrenal gland at 5 mg/kg, po after 336 hrs by liquid scintillation counting; type: ADME, organism-based
Kidney [12] = assay: Drug uptake in albino F344/DuCrlCrlj rat kidney at 5 mg/kg, po after 24 hrs by liquid scintillation counting; type: ADME, organism-based
Kidney [13] = assay: Drug uptake in albino F344/DuCrlCrlj rat kidney assessed as ng equivalent of CS-1036 at 5 mg/kg, po after 8 hrs by liquid scintillation counting; type: ADME, organism-based
[14] = Drug uptake in albino F344/DuCrlCrlj rat brown fat assessed as ng equivalent of CS-1036 at 5 mg/kg, po after 1 hr by liquid scintillation counting; type: ADME, organism-based, Brown adipose tissue
Kidney [15] = assay: Drug uptake in albino F344/DuCrlCrlj rat kidney at 5 mg/kg, po after 4 hrs by liquid scintillation counting; type: ADME, organism-based
Harderian gland [16] = assay: Drug uptake in albino F344/DuCrlCrlj rat harderian gland assessed as ng equivalent of CS-1036 at 5 mg/kg, po after 336 hrs by liquid scintillation counting; type: ADME, organism-based
Thymus = assay: Drug uptake in albino F344/DuCrlCrlj rat thymus assessed as ng equivalent of CS-1036 at 5 mg/kg, po after 336 hrs by liquid scintillation counting; type: ADME, organism-based
Harderian gland [17] = assay: Drug uptake in albino F344/DuCrlCrlj rat harderian gland at 5 mg/kg, po after 336 hrs by liquid scintillation counting; type: ADME, organism-based
Aorta [18] = assay: Drug uptake in albino F344/DuCrlCrlj rat aorta assessed as ng equivalent of CS-1036 at 5 mg/kg, po after 336 hrs by liquid scintillation counting; type: ADME, organism-based
[19] = Drug uptake in albino F344/DuCrlCrlj rat eyeball assessed as ng equivalent of CS-1036 at 5 mg/kg, po after 168 hrs by liquid scintillation counting; type: ADME, organism-based
Cerebellum [20] = assay: Drug uptake in albino F344/DuCrlCrlj rat cerebellum at 5 mg/kg, po after 1 hr by liquid scintillation counting; type: ADME, organism-based
Cerebrum [21] = assay: Drug uptake in albino F344/DuCrlCrlj rat cerebrum at 5 mg/kg, po after 72 hrs by liquid scintillation counting; type: ADME, organism-based
Summary of the method: (§2)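 Single oral [14C]CS-1036 at 5 mg/kg was given to male rats (159–167 g; n = 3). Cerebrum was collected after aortic bleeding at 1, 4, 8, 24, 72, 168 or 336 h, weighed, and homogenized in 2 volumes of saline. A 0.5 ml aliquot was solubilized in Soluene-350 and counted by LSC with external-standard correction. Results are in ng equivalent/g tissue from specific activity and sample weight.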

[22] = Drug uptake in albino F344/DuCrlCrlj rat epididymis assessed as ng equivalent of CS-1036 at 5 mg/kg, po after 8 hrs by liquid scintillation counting; type: ADME, organism-based
Cerebrum [23] = assay: Drug uptake in albino F344/DuCrlCrlj rat cerebrum assessed as ng equivalent of CS-1036 at 5 mg/kg, po after 4 hrs by liquid scintillation counting; type: ADME, organism-based; summary of the method: as §2
[24] = Drug uptake in albino F344/DuCrlCrlj rat pituitary gland at 5 mg/kg, po after 72 hrs by liquid scintillation counting; type: ADME, organism-based
Cerebellum [25] = assay: Drug uptake in albino F344/DuCrlCrlj rat cerebellum at 5 mg/kg, po after 8 hrs by liquid scintillation counting; type: ADME, organism-based
Zone of skin [26] = assay: Drug uptake in albino F344/DuCrlCrlj rat skin at 5 mg/kg, po after 72 hrs by liquid scintillation counting; type: ADME, organism-based
Spleen [27] = assay: Drug uptake in albino F344/DuCrlCrlj rat spleen at 5 mg/kg, po after 24 hrs by liquid scintillation counting; type: ADME, organism-based
Heart [28] = assay: Drug uptake in albino F344/DuCrlCrlj rat heart assessed as ng equivalent of CS-1036 at 5 mg/kg, po after 8 hrs by liquid scintillation counting; type: ADME, organism-based
Large intestine = assay: Drug uptake in albino F344/DuCrlCrlj rat large intestine assessed as ng equivalent of CS-1036 at 5 mg/kg, po after 4 hrs by liquid scintillation counting; type: ADME, organism-based
Plasma = assay: Drug uptake in albino F344/DuCrlCrlj rat plasma assessed as ng equivalent of CS-1036 at 5 mg/kg, po after 8 hrs by liquid scintillation counting; type: ADME, organism-based
Heart [29] = assay: Drug uptake in albino F344/DuCrlCrlj rat heart at 5 mg/kg, po after 8 hrs by liquid scintillation counting; type: ADME, organism-based
[30] = Drug uptake in albino F344/DuCrlCrlj rat epididymis assessed as ng equivalent of CS-1036 at 5 mg/kg, po after 336 hrs by liquid scintillation counting; type: ADME, organism-based
Liver = assay: Drug uptake in albino F344/DuCrlCrlj rat liver at 5 mg/kg, po after 72 hrs by liquid scintillation counting; type: ADME, organism-based

Q: For `C[C@H]1O[C@@H](O[C@H]2[C@H](O)[C@@H](O)[C@@H](O[14C@H]3[14C@H](O)[14CH2]N[14C@@H]3[14CH2]O)O[C@@H]2CO)[C@H](O)[C@@H](O)[C@@H]1O`, which Radiolabel recovery (Blood [1]) is on record?
A: The Radiolabel recovery was 44.3 ngequiv/ml.

Q: And the Radiolabel recovery (Lung [2])?
A: Its Radiolabel recovery is 8.43 ngequiv/g.

Q: And the Radiolabel recovery (Zone of skin [3])?
A: Its Radiolabel recovery is 33 ngequiv/g.

Q: And the Radiolabel recovery (Stomach)?
A: Its Radiolabel recovery is 16 ngequiv/g.

Q: And the Radiolabel recovery (Aorta [4])?
A: Its Radiolabel recovery is 35.8 ngequiv/g.

Q: And the Radiolabel recovery (Adrenal gland [5])?
A: The Radiolabel recovery was 93 ngequiv/g.

Q: And the Radiolabel recovery [6]?
A: The Radiolabel recovery was 8.58 ngequiv/g.

Q: What about the Radiolabel recovery (Spleen [7]) of the same compound?
A: The Radiolabel recovery was 6.3 ngequiv/g.

Q: What about the Radiolabel recovery (Kidney [8]) of the same compound?
A: Its Radiolabel recovery is 27 ngequiv/g.

Q: What about the Radiolabel recovery (Lung [9]) of the same compound?
A: The Radiolabel recovery was 47.1 ngequiv/g.

Q: And the Radiolabel recovery (Small intestine)?
A: The Radiolabel recovery was 52100 ngequiv/g.

Q: And the Radiolabel recovery (Blood [10])?
A: The Radiolabel recovery was 4 ngequiv/ml.

Q: What about the Radiolabel recovery (Adrenal gland [11]) of the same compound?
A: The Radiolabel recovery was 19.5 ngequiv/g.

Q: And the Radiolabel recovery (Kidney [12])?
A: Its Radiolabel recovery is 137 ngequiv/g.

Q: What about the Radiolabel recovery (Kidney [13]) of the same compound?
A: The Radiolabel recovery was 1970 ngequiv/g.

Q: What about the Radiolabel recovery [14] of the same compound?
A: Its Radiolabel recovery is 4.1 ngequiv/g.

Q: What about the Radiolabel recovery (Kidney [15]) of the same compound?
A: The Radiolabel recovery was 383 ngequiv/g.

Q: And the Radiolabel recovery (Harderian gland [16])?
A: The Radiolabel recovery was 2.33 ngequiv/g.

Q: What about the Radiolabel recovery (Thymus) of the same compound?
A: The Radiolabel recovery was 1.96 ngequiv/g.

Q: And the Radiolabel recovery (Harderian gland [17])?
A: The Radiolabel recovery was 5.08 ngequiv/g.

Q: What about the Radiolabel recovery (Aorta [18]) of the same compound?
A: The Radiolabel recovery was 10.8 ngequiv/g.

Q: And the Radiolabel recovery [19]?
A: The Radiolabel recovery was 2.3 ngequiv/g.

Q: And the Radiolabel recovery (Cerebellum [20])?
A: Its Radiolabel recovery is 9.35 ngequiv/g.

Q: And the Radiolabel recovery (Cerebrum [21])?
A: Its Radiolabel recovery is 8.91 ngequiv/g.

Q: And the Radiolabel recovery [22]?
A: The Radiolabel recovery was 37.8 ngequiv/g.

Q: What about the Radiolabel recovery (Cerebrum [23]) of the same compound?
A: Its Radiolabel recovery is 1.4 ngequiv/g.

Q: What about the Radiolabel recovery [24] of the same compound?
A: The Radiolabel recovery was 22.1 ngequiv/g.

Q: What about the Radiolabel recovery (Cerebellum [25]) of the same compound?
A: The Radiolabel recovery was 8.3 ngequiv/g.

Q: What about the Radiolabel recovery (Zone of skin [26]) of the same compound?
A: Its Radiolabel recovery is 91.5 ngequiv/g.

Q: And the Radiolabel recovery (Spleen [27])?
A: Its Radiolabel recovery is 82.4 ngequiv/g.

Q: And the Radiolabel recovery (Heart [28])?
A: Its Radiolabel recovery is 8.3 ngequiv/g.

Q: What about the Radiolabel recovery (Large intestine) of the same compound?
A: Its Radiolabel recovery is 6620 ngequiv/g.

Q: And the Radiolabel recovery (Plasma)?
A: The Radiolabel recovery was 10.8 ngequiv/ml.

Q: And the Radiolabel recovery (Heart [29])?
A: The Radiolabel recovery was 27.2 ngequiv/g.

Q: And the Radiolabel recovery [30]?
A: The Radiolabel recovery was 3.3 ngequiv/g.

Q: What about the Radiolabel recovery (Liver) of the same compound?
A: The Radiolabel recovery was 446 ngequiv/g.
